Compound activity as filed in PubChem BioAssay.
A selection: hits, their analogues and other compounds. The true share with any hit is near 1.8%.
CHRM5 antagonist = CHRM5 antagonism in calcium assay; CHO-hM5 cells, Fluo-8 calcium fluorescence, ACh EC80; inhibition, % at 3 µM; actives 0.59% (n = 360,000); AID 624040;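 active means inhibition above a per-plate cutoff, the mean of that plate's test compounds plus 3 SD, cut at about 27% in these data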
CHRM5 PAM = positive allosteric modulators of human muscarinic M5 receptor; P08912; CHO-K1 hM5, Fluo-8 calcium, ACh EC20 PAM; 0% = ACh EC20, 100% = ACh EC100; activation, % at 3 µM; actives 0.3% (n = 360,000);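 active means activation above the run cutoff, the mean activation of all test compounds plus 3 SD, cut at about 18% in these data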
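Replicates: One well per compound, no replicates | System: Human M5 receptor in CHO-K1 cells | Benchmarks: Low control EC20 acetylcholine (0%), high control EC100 acetylcholine (100%) | Probe or stimulus: Acetylcholine, EC20 level | Times: Fluo-8 loading 80 min at 37 °C plus 30 min room temperature | Signal: Intracellular calcium via Fluo-8 fluorescence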
CHRM4 agonist = agonists of human muscarinic M4 receptor (CHRM4); P08173; CHO-K1 hM4/Gqi5, Fluo-8 calcium fluorescence; vehicle 0%, full acetylcholine response 100%; activation, % at 3 µM; actives 0.14% (n = 360,000); AID 624127;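 active means activation above the run mean over all test wells plus 3 SD, cut at about 32% in these data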;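 further: peak over basal fluorescence ratio per well then scaled between controls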
Target sequence (P08173 whole entry, looked up): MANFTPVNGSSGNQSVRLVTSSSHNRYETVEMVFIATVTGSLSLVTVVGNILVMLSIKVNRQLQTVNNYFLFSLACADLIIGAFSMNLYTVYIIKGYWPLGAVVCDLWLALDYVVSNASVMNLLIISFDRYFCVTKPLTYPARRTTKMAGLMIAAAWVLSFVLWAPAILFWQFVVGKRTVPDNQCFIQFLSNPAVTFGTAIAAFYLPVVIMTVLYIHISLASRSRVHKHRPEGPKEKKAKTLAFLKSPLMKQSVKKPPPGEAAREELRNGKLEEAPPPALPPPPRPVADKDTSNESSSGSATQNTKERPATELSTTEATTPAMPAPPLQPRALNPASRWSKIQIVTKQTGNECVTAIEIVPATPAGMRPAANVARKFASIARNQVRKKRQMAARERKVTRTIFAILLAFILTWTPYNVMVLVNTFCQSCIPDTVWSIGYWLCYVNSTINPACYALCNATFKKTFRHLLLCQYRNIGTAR
CHRM4 antagonist = antagonists of human muscarinic M4 receptor (CHRM4) | inhibition, % at 3 µM | actives 0.73% (n = 360,000) | AID 624125 | P08173 | CHO-hM4 cells, ACh EC80, Fluo-8 calcium fluorescence;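 active means inhibition above its plate's cutoff, the mean inhibition of sample wells plus 3 SD, cut at about 27% in these data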
CHRM5 agonist = CHRM5 agonism in calcium assay; activation, % at 3 µM; actives 0.19% (n = 360,000); P08912; CHO-K1 hM5 cells, Fluo-8 calcium fluorescence; 0% DMSO wells, 100% maximal acetylcholine response;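 active means activation above the run's mean over test compounds plus 3 SD, cut at about 23% in these data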;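 further: signal is peak over basal fluorescence ratio across the kinetic read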
CHRM4 PAM = potentiates acetylcholine response at human M4 receptor; P08173; CHO-K1 hM4/Gqi5, Fluo-8 calcium fluorescence, ACh EC20; 0% = ACh EC20, 100% = maximal ACh; activation, % at 3 µM; actives 0.4% (n = 360,000); AID 624126;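 active means activation above its plate's cutoff, the mean activation of sample wells plus 3 SD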
Large screens that a line does not name were inactive.

COc1cc(C(=O)Nc2cccc(NC(=O)c3ccccc3)c2)cc(OC)c1OC	CHRM5 antagonist 30.1
COc1ccc(NC2=C(Cl)C(=O)N(c3ccccc3)C2=O)c(OC)c1	none
CN1CCN(c2ncnc3c2ncn3[C@H]2CN(Cc3ccco3)C[C@@H](CO)O2)CC1	none
Cc1cc(C(=O)CN2C(=O)NC(C)(c3ccc(F)c(F)c3)C2=O)c(C)n1C1CC1 (configuration not stated)	none
CN(C)C1=NCCN1CCc1ccccc1	none
Cc1ccccc1CS(=O)(=O)c1nnc([C@H](Cc2ccccc2)NC(=O)OC(C)(C)C)o1	CHRM4 antagonist 79
COc1ccccc1C(CNC(=O)c1cccc(S(=O)(=O)NCc2ccccc2)c1)N(C)C (configuration not stated)	CHRM5 antagonist 38.9
CN(C)C1=NC[C@H](Cc2ccccc2)N1CC1CCC(C(C)(C)C)CC1 (some centres not stated)	none
COc1cccc(CN(C)C(=O)c2cccc(S(=O)(=O)NCc3ccccc3)c2)c1OC	none
CNC(=O)CSc1nnc(-c2cccc(S(=O)(=O)N3CCOCC3)c2)n1-c1ccc(F)cc1	none
CC1CCCN(S(=O)(=O)c2ccc(Br)s2)C1 (configuration not stated)	none
c1ccc(CNc2ncnc3scc(-c4cccs4)c23)nc1	CHRM5 antagonist 28
O=C(CNC(=O)c1ccc(F)cc1)N/N=C/c1cn[nH]c1-c1ccccc1	none
O=[N+]([O-])c1cccc(-c2cc3cccc[n+]3cc2-c2cccc([N+](=O)[O-])c2)c1	none
Cc1c(NC(=O)Nc2cc(Cl)ccc2Cl)c(=O)n(-c2ccccc2)n1C	CHRM5 antagonist 29
O=C(Nc1ccc(F)cc1)C1CCCN1S(=O)(=O)c1ccc(Br)cc1 (configuration not stated)	CHRM4 PAM 25.4
Cc1cnc(NC(=O)c2ccncc2)s1	none
COc1cc(-c2cc(C(=O)Nc3ccc(S(=O)(=O)NCc4ccco4)cc3)c3ccccc3n2)cc(OC)c1OC	CHRM4 antagonist 46.3
O=C(O)c1ccccc1C(=O)Nc1ccccn1	none
Cc1ccc(S(=O)(=O)n2c(N)nc3ccccc32)cc1	CHRM5 antagonist 76, CHRM4 antagonist 86
CCN1CCN(c2ncnc3c2nnn3Cc2ccccc2)CC1	none
CCCn1nnc2c(=O)oc3ccccc3c21	none
C/C(=N\Nc1ncnc2sc(C)c(C)c12)c1ccccn1	CHRM5 PAM 22.0
O=C(O)CCN1CC2([N+](=O)[O-])CC=C(OCCO)C([N+](=O)[O-])(C1)C2 (configuration not stated)	none
CCOc1ccc(S(=O)(=O)NC(Cc2cnc[nH]2)C(=O)O)cc1 (configuration not stated)	CHRM4 PAM 21
O=C(NCCC1=CCCCC1)C(=O)NCCc1ccc(Cl)cc1	none
C[C@@H]1CC[C@H](O)/C=C/C(=O)O[C@H](C)CC[C@H](O)/C=C/C(=O)O1	CHRM5 agonist 37
O=C(COC(=O)c1ccc(F)cc1F)Nc1ccc(S(=O)(=O)N2CCOCC2)cc1	none
CC(O)CNC(=O)Cc1cc(=O)[nH]c(=O)[nH]1 (configuration not stated)	none
O=C(Nc1ccccc1)C1CCCN(C(=O)c2ccc(F)cc2)C1 (configuration not stated)	CHRM4 PAM 22.1
COc1ccc(C(=O)Nc2cc(Cl)ccc2OC(=O)c2ccc(OC)cc2)cc1	none
O=C(COC(=O)c1ccc(O)cc1)Nc1ccccc1-c1ccccc1	CHRM5 antagonist 35
O=C1CSC(=S)N1Nc1ccccc1	CHRM5 agonist 26
O=C(C[n+]1cc(-c2ccc(Cl)c(Cl)c2)n2c1CCC2)N1c2ccccc2Sc2ccccc21	CHRM5 antagonist 99.5, CHRM4 antagonist 98.4
Cc1cc(C)nc(/N=C(\N)Nc2ccc(OCc3ccccc3)cc2)n1	CHRM5 antagonist 96, CHRM4 agonist 111, CHRM4 antagonist 98, CHRM5 agonist 63
CCOC(=O)Cc1csc(SCC(=O)Nc2cc(Cl)ccc2Oc2ccccc2)n1	CHRM4 antagonist 45
O=C(c1ccco1)N1CCN(S(=O)(=O)c2cc(Cl)ccc2Cl)CC1	none
NC(=O)c1nsc(C(=O)N(c2cccc(F)c2)C(C(=O)NC2CCCC2)c2ccc(O)cc2)c1N (configuration not stated)	none
CC1CCN(CCCCOc2cccc(C(C)C)c2)CC1	CHRM4 antagonist 34
CC(NCc1ccc(S(N)(=O)=O)cc1)C(=O)NCc1ccccc1 (configuration not stated)	none
CCOc1ccc(C2C(C#N)=C(N)Oc3cc(C)n(Cc4ccco4)c(=O)c32)cc1OC (configuration not stated)	none
NC(=O)c1oc2ccccc2c1NC(=O)c1ccc(F)cc1	CHRM4 antagonist 39
OCCN1CCN(CCCN2c3ccccc3Sc3ccc(C(F)(F)F)cc32)CC1	none
Cc1c(-c2ccccc2)[n+](=O)c(-c2ccc(Cl)cc2)c(C)n1[O-]	CHRM5 antagonist 30
N#CCC(=O)NNc1c([N+](=O)[O-])cc(C(F)(F)F)cc1[N+](=O)[O-]	none
COc1ccccc1N(C(C)=O)C1=C(Cl)C(=O)c2ccccc2C1=O	CHRM5 antagonist 35, CHRM4 antagonist 90
Cc1ccc(S(=O)(=O)NC(=O)C2(C)CCN2C(=O)c2c(C)noc2C)cc1 (configuration not stated)	none
O=C1/C(=C/c2ccc(N3CCOCC3)o2)SC(=Nc2ccccc2)N1CCc1c[nH]c2ccccc12	CHRM4 antagonist 42
C[N+]1(CCCOC(=O)C2(c3ccccc3)CCCC2)CCOCC1	CHRM5 antagonist 87, CHRM4 antagonist 78
Nc1nnc(SCC(=O)Nc2cccnc2Cl)s1	CHRM4 PAM 22.9
CCN(CC)S(=O)(=O)c1ccc(S(=O)(=O)N2CCN(C(=O)c3ccco3)CC2)cc1	CHRM4 antagonist 29
Cc1ccc(OS(=O)(=O)c2c(C)nn(C)c2Cl)c(C)c1	CHRM5 antagonist 31, CHRM4 antagonist 43
Cc1c(C(=O)N(Cc2nccn2C)C(C)C)oc2c(F)cccc12	none
Cc1cc(C)nc(/N=C(\N)Nc2ccc(S(=O)(=O)O)cc2)n1	none
COc1cc2ccccc2cc1C(=O)N1CC(C)CC(C)C1 (configuration not stated)	none
CC1CCCC(C)N1C(=O)CN1C(=O)C(C)(C)Oc2ccc(C(=O)NC3CCCCC3)cc21 (configuration not stated)	none
NCC/C=C1/c2ccccc2CSc2ccccc21	CHRM5 antagonist 34
CCN(CC)c1ccc(C2C(C(=O)OCCOC)=C(C)NC3=C2C(=O)CCC3)cc1 (configuration not stated)	CHRM4 antagonist 35
